Experimental findings from ChEMBL document CHEMBL2401626 (J Med Chem, 2013) are described below.

For orientation: inhibition means the change of the read-out against control, counted positive when it falls. A word on the IC50: it is the concentration that inhibits the measured activity by half.

Activity calls are given as the source filed them. No cut-off for these calls is given here.

In series [1] the target is T1, Amyloid-beta precursor protein (Homo sapiens, UniProt P05067). In words: Induction of disaggregation of Cu2+-induced amyloid beta (1 to 42) fibril (unknown origin) at 50 uM after 24 hrs by thioflavin T fluorescence assay relative to control. The gist of the method:
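Aβ1−42 (25 μM final) in 20 μM HEPES pH 6.6, 150 μM NaCl, preincubated with Cu2+ (25 μM) for 24 h at 37 °C. Compound (50 μM final) then added for another 24 h at 37 °C. Sample diluted into 50 mM glycine−NaOH pH 8.0 with 5 μM ThT; fluorescence read after 5 min at ex 450/em 485 nm.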

The target of series [2] is T1, Amyloid-beta precursor protein. Briefly: Induction of disaggregation of self-mediated amyloid beta (1 to 42) fibril (unknown origin) at 25 uM after 24 hrs by transmission electron microscopic analysis.
Series [3] has the same target. Briefly: Induction of disaggregation of self-mediated amyloid beta (1 to 42) fibril (unknown origin) at 25 uM after 24 hrs by thioflavin T fluorescence assay relative to control.
Series [4] has the same target. In words: Inhibition of Cu2+-induced amyloid beta (1 to 42) aggregation (unknown origin) at 50 uM after 24 hrs by thioflavin T fluorescence assay relative to untreated control. The gist of the method: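 Aβ1−42 (25 μM final) in 20 μM HEPES pH 6.6, 150 μM NaCl, with Cu2+ (25 μM final) and compound (50 μM final). Incubated at 37 °C for 24 h, then diluted into 50 mM glycine−NaOH pH 8.0 with 5 μM ThT. Fluorescence read at ex 450/em 485 nm after 5 min; inhibition calculated as (1 − IFi/IFc) × 100 after background subtraction.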

Series [5] shares this target. To be noted: at 20 µM.
For series [6], the system named is SH-SY5Y. In words: Antioxidant activity in human SH-SY5Y cells assessed as decrease in t-BuOOH-induced intracellular ROS production at 2.5 to 10 uM incubated for 24 hrs prior to t-BuOOH challenge measured after 30 mins by DCFHDA-based fluorescence assay. In kind it is functional, cell-based. Summed up:
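SH-SY5Y cells (DMEM, 10% FCS, 37 °C, 5% CO2) seeded 1 × 10^4/well and grown 24 h. Compound added for 24 h; Trolox control at 5, 10, 20 μM. Cells are then washed, loaded with 5 μM DCFH-DA in PBS for 30 min, and challenged with 0.1 mM t-BuOOH for 30 min. Fluorescence read at ex 485/em 535 nm. Result is % of control by formula; three independent experiments in sextuplicate.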

Series [7] addresses T1, Amyloid-beta precursor protein. Briefly: Induction of disaggregation of Cu2+-induced amyloid beta (1 to 42) fibril (unknown origin) at 50 uM after 24 hrs by transmission electron microscopic analysis. Summed up:
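Cu2+-induced fibrils formed from Aβ1−42 (25 μM) with Cu2+ (25 μM) at 37 °C for 24 h in HEPES pH 6.6/NaCl, then treated with compound (50 μM) at 37 °C for 24 h. Aliquots placed on carbon-coated grid for 2 min, stained with 1% uranyl acetate for 2 min, and imaged by TEM.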

The target is the same in series [8]. Briefly: Inhibition of Cu2+-induced amyloid beta (1 to 42) aggregation (unknown origin) at 50 uM after 24 hrs by transmission electron microscopic analysis. Summed up:
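Aβ1−42 (25 μM) with Cu2+ (25 μM) and compound (50 μM) in HEPES pH 6.6/150 μM NaCl, incubated at 37 °C for 24 h. Aliquots put on carbon-coated grid for 2 min, stained with 1% uranyl acetate for 2 min, and imaged by TEM.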

Series [9] is described as follows: Metal chelating activity of the compound assessed as Cu2+ complex formation by Job's method. In kind it is functional. The gist of the method:
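Job's method: solutions held at constant total compound + CuSO4 concentration with varied mole fraction, in ethanol/HEPES buffer pH 7.4. UV absorbance change plotted against mole fraction; stoichiometry taken from the intersection of the straight lines.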

Series [10] in a line: Metal chelating activity of the compound assessed as Fe3+ complex formation at 20 uM after 30 mins by UV-vis spectrometry. It is filed as functional.
Series [11] is described as follows: Metal chelating activity of the compound assessed as Zn2+ complex formation at 20 uM after 30 mins by UV-vis spectrometry. In kind it is functional. Summed up: (§1)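 Absorption spectra of compound (20 μM final) alone or with metal salt (40 μM final; CuSO4, FeSO4 or ZnCl2) after 30 min in 20% ethanol/buffer (20 mM HEPES, 150 mM NaCl, pH 7.4). Recorded at room temperature by UV−vis.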

Series [12] in a line: Metal chelating activity of the compound assessed as Fe2+ complex formation at 20 uM after 30 mins by UV-vis spectrometry. It is filed as functional. The gist of the method:
as §1

Series [13] is described as follows: Metal chelating activity of the compound assessed as Cu2+ complex formation at 20 uM after 30 mins by UV-vis spectrometry. It is filed as functional. The gist of the method:
as §1

Series [14] can be described thus: Antioxidant activity assessed as trolox equivalent of AAPH radical scavenging activity at 10 uM preincubated for 10 mins followed by AAPH challenge measured every min for 120 mins by ORAC-FL assay. It is filed as functional. Summed up: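 Test compound and fluorescein (70 nM final) in 75 mM phosphate buffer pH 7.4, preincubated 10 min at 37 °C, then AAPH (40 mM solution) added. Fluorescence read every minute for 120 min (ex 485/em 520 nm). Curves normalized to buffer blank. […] Triplicate wells, at least three independent runs.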

Series [15] has as its target T1, Amyloid-beta precursor protein. Briefly: Inhibition of amyloid beta (1 to 42) fibril formation (unknown origin) at 20 uM after 24 hrs by transmission electron microscopic analysis. Summed up:
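Aβ1−42 (25 μM) incubated with compound (20 μM) at 37 °C for 24 h in 10 mM phosphate pH 7.4. Grid loaded for 2 min, stained with 1% uranyl acetate for 2 min, and imaged by TEM.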

Series [16] has the same target.
Series [17] concerns the target Acetylcholinesterase (Electrophorus electricus, UniProt O42275). In words: Inhibition of electric eel AChE using acetylthiocholine chloride as substrate preincubated for 15 mins followed by substrate addition measured every 1 min by Ellman's method. The gist of the method: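 Ellman method in 0.1 M potassium phosphate buffer, pH 8.0, 1 mL assay containing DTNB and thiocholine substrate (each 50 μL of 0.01 M stock). Enzyme (AChE stock 2.0 units/mL) preincubated with compound 15 min at 37 °C, then substrate added. A412 read at 1 min intervals at 37 °C. Each concentration in triplicate. IC50 from at least three experiments.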
For orientation: Ellman's reagent forms a yellow product with free thiols.

Series [18] is described as follows: Permeability of the compound at 100 ug/mL after 10 hrs by PAMPA. The note with it: read-out: permeability. It is filed as ADME. Summed up:
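PAMPA-BBB: filter coated with porcine brain lipid in dodecane (20 mg/mL); acceptor is PBS/EtOH 7:3. Compound taken from 5 mg/mL DMSO stock and diluted to 100 μg/mL final in PBS/EtOH, then incubated 10 h at 25 °C. Acceptor concentration measured by UV at five wavelengths, four wells, at least three runs; Pe calculated by equation.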
Background: The PAMPA barrier holds no transporters, so it reflects passive diffusion.

T1 sequence (P05067 whole entry): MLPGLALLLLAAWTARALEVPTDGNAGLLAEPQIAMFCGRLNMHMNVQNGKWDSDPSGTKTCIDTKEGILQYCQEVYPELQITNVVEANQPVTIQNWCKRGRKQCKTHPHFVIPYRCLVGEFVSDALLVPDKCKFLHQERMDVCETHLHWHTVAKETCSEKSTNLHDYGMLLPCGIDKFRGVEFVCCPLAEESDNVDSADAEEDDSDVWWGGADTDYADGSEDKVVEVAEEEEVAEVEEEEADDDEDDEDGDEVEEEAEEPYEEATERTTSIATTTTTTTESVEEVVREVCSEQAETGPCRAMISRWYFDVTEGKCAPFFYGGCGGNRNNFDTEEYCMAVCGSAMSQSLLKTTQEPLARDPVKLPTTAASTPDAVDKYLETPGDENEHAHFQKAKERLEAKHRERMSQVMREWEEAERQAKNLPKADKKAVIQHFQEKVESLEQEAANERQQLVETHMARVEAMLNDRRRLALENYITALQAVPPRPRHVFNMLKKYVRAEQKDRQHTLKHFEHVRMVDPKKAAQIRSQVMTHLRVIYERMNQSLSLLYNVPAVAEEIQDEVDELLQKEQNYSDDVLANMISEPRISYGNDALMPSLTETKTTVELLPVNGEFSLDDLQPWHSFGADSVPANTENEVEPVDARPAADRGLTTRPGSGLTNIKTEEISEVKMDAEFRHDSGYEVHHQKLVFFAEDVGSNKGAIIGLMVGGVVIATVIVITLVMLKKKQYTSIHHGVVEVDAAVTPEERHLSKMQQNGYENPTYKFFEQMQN
Sequence of Acetylcholinesterase (O42275 whole entry): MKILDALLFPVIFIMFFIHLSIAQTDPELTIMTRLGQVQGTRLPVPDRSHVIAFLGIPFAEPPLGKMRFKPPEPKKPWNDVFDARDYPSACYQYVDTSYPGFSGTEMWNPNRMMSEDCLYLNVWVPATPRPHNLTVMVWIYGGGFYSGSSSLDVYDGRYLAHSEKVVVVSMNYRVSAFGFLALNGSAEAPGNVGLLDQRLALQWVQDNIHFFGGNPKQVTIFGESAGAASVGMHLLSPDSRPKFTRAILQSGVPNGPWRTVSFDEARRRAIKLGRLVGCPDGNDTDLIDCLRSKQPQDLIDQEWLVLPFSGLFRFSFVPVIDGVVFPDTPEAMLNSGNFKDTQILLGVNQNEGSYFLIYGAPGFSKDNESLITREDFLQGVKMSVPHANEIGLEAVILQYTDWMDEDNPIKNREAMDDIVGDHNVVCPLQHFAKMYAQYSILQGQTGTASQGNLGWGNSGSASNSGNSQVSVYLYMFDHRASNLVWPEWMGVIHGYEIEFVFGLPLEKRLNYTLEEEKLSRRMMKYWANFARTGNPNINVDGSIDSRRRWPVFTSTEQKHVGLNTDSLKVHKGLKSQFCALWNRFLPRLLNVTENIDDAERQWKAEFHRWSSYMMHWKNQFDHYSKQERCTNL

As to `Oc1c(I)cc(Cl)c2cccnc12`, the Activity is 41% in [1] and 16.5% in [3]. Moreover, the outcome in series [2] was Active. In addition, the inhibition in [4] was found to be 70.9%; in series [5] it was 37.8%.

In the case of `COc1cc(/C=C/c2ccc(NCc3cc(N(C)C)ccc3O)cc2)cc(OC)c1`, the outcome in [6], in series [7], in [2], in series [9], in series [10] and in [11] was Active. Also, the outcome in series [12] and in series [13] was Active. Moreover, the Activity was found to be 88.8% in [1], 67% in series [3] and 4.72 equiv in series [14]. The inhibition result in series [8] and in [15] was “Active” each time. The inhibition in series [4] stood at 87.5%; in [5], 79.5%.

In the case of `COc1cc(/C=C/c2ccc(NCc3cccc(OC)c3O)cc2)cc(OC)c1`, the Activity in series [14] was 4.54 equiv. The inhibition in series [5] came to 18.1%.

For `Oc1cc(O)cc(/C=C/c2ccc(NCc3ccccc3O)cc2)c1`, the Activity in [14] was 6.27 equiv. Further, the IC50 in [16] worked out at 10.2 µM. The molecule further came in with an inhibition in series [5] of 68.1%.

Take `COc1cc(/C=C/c2ccc(NCc3ccccc3O)cc2)cc(OC)c1`: in series [14], the Activity is 3.67 equiv. The molecule further yielded an inhibition in series [5] of 20.7%.

Consider `COc1cc(/C=C/c2ccc(NCc3c[nH]c4ccccc34)cc2)cc(OC)c1`, for which, in series [14], the Activity was found to be 3.67 equiv. Moreover, the inhibition in [5] turned out to be 24.1%.

On to `COc1cc(/C=C/c2ccc(NCc3cc(Cl)ccc3O)cc2)cc(OC)c1`, for which the Activity in series [14] was 4.12 equiv. Further, in series [5], the inhibition turned out to be 31.3%.

In the case of `COc1cc(/C=C/c2ccc(NCc3cc([N+](=O)[O-])ccc3O)cc2)cc(OC)c1`, the Activity in [14] worked out at 2.51 equiv. In addition, the inhibition in [5] is 46.5%.

Take `O=[N+]([O-])c1ccc(O)c(CNc2ccc(/C=C/c3cc(O)cc(O)c3)cc2)c1`: the Activity in [14] is 4.23 equiv. This molecule also yielded an IC50 in [16] of 7.06 µM. This molecule registered an inhibition in series [5] of 71.5%.

In the case of `CN(C)c1ccc(O)c(CNc2ccc(/C=C/c3cc(O)cc(O)c3)cc2)c1`, the result in series [6], in [7], in series [2], in series [9], in series [10] and in series [11] was Active. Also, the outcome in series [12] and in [13] was Active. The results for the Activity in series [1], in [3] and in series [14] were 85.9%, 82% and 4.7 equiv, respectively. Moreover, the inhibition result in [8] and in [15] was “Active” throughout. In addition, the inhibition worked out at 94.2% in series [4] and 78.1% in [5].

As to `COc1ccc(/C=C/c2ccc(NCc3cc(N(C)C)ccc3O)cc2)cc1`, in [14], the Activity came out at 2.37 equiv. This molecule came in with an IC50 in series [16] of 12.2 µM. Also, in [5], the inhibition was 71.2%.

As to `COc1cc(/C=C/c2ccc(NCc3ccccc3OC)cc2)cc(OC)c1`, the Activity in series [14] was determined as 3.67 equiv. Moreover, the inhibition in [5] was 6.9%.

As for `CN(C)c1ccccc1CNc1ccc(/C=C/c2cc(O)cc(O)c2)cc1`, the Activity in series [14] worked out at 3.57 equiv. Inhibition in [16] was half-maximal at 14.2 µM (IC50). The molecule also came in with an inhibition in [5] of 62.4%.

For `CN(C)c1ccc(/C=C/c2ccc(NCc3cc(N(C)C)ccc3O)cc2)cc1`, in [14], the Activity was found to be 3.86 equiv. The molecule further yielded a concentration for half-maximal inhibition (IC50) in [16] of 10.7 µM. The inhibition in [5] came out at 69.1%.

In [17], `C#CCN[C@@H]1CCc2ccc(OC(=O)N(C)CC)cc21` [LADOSTIGIL] gave an IC50 of 50 µM.

With `COc1cc(/C=C/c2ccc(NCc3ccc(OC)cc3O)cc2)cc(OC)c1`, the Activity in series [14] was determined as 3.32 equiv. The inhibition in [5] was 3.98%.

Turning to `COc1cc(/C=C/c2ccc(NCc3cc(NCC(C)C)ccc3O)cc2)cc(OC)c1`, in [14], the Activity amounted to 4.51 equiv. In series [16], this molecule displayed an IC50 of 10.3 µM. Also, the inhibition in series [5] was 67%.

Consider `Oc1ccc(/C=C/c2cc(O)cc(O)c2)cc1`, for which the Activity was found to be 86.4% in series [1] and 61% in series [3]. The result in series [2] was Active. The inhibition in series [4] was determined as 78.9%; in series [5], 69.7%.

For `CN(C)c1ccc(O)c(CNc2ccc(/C=C/c3cc(O)cc(O)c3)cc2)c1.Cl`, the Papp at 10 h, 100 ug/mL in series [18] stood at 2.55 ×10⁻⁶ cm/s.

For the molecule `COc1cc(/C=C/c2ccc(NCc3cc(NC(C)C)ccc3O)cc2)cc(OC)c1`, the Activity in series [14] was determined as 2.73 equiv. This molecule gave an IC50 in series [16] of 18.4 µM. The molecule further showed an inhibition in series [5] of 50.2%.

For the molecule `COc1cc(/C=C/c2ccc(NCc3cc(N(C)C)ccc3O)cc2)cc(OC)c1.Cl`, the Papp at 10 h, 100 ug/mL in series [18] turned out to be 7.13 ×10⁻⁶ cm/s.

With `COc1cc(/C=C/c2ccc(NCc3cc[nH]c3)cc2)cc(OC)c1`, in series [14], the Activity stood at 3.51 equiv. The molecule also registered an inhibition in [5] of 13.6%.

As for `Oc1cc(O)cc(/C=C/c2ccc(NCc3cccc(O)c3O)cc2)c1`, the Activity in series [14] is 3.26 equiv. The same molecule showed an IC50 in [16] of 7.87 µM. This molecule registered an inhibition in [5] of 78.8%.

Take `CCCNc1ccc(O)c(CNc2ccc(/C=C/c3cc(OC)cc(OC)c3)cc2)c1`: the Activity in series [14] was found to be 2.91 equiv. The same molecule had an IC50 in series [16] of 13.1 µM. Also, the inhibition in [5] is 62.5%.

Turning to `COc1cc(/C=C/c2ccc(NCc3ccccc3N(C)C)cc2)cc(OC)c1`, the Activity in series [14] was found to be 5.87 equiv. This molecule displayed an inhibition in series [5] of 7.17%.
